# Results from ChEMBL document CHEMBL4610039, “Design, synthesis and apoptosis-related antiproliferative activities of chelidonine derivatives” (Bioorg Med Chem Lett, 2020).
# Active and inactive are the calls of the source. The rule behind the calls is not given here.
# Key:
# K562 [1] = assay: Induction of mitochondrial membrane potential loss in human K562 cells assessed as cell population with mitochondrial membrane potential collapse at 1.10 uM after 48 hrs by JC1 staining-based flow cytometry analysis (reference value: 7.04%); assay type: functional
# K562 [2] = assay: Induction of cell cycle arrest in human K562 cells assessed as accumulation at S phase after 72 hrs by propidium iodide staining based flow cytometry; assay type: functional
# In short: (§1)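 For cell cycle, K562 cells were treated 72 h at 0, 0.55, 1.10 or 2.20 μM, with a solvent control. Cells were stained with PI and G1, S and G2/M fractions determined by flow cytometry.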
# K562 [3] = assay: Induction of apoptosis in human K562 cells assessed as reduction in clusterin protein expression after 24 hrs by chemiluminescence based protein array analysis; assay type: functional, cell-based
# In short: (§2)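 K562 cells were treated for 24 h, then proteins were extracted and run on a human apoptosis protein array. Chemiluminescent signals were detected with a digital imaging system.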
# K562 [4] = assay: Antiproliferative activity against human K562 cells assessed as reduction in cell growth after 72 hrs by MTT assay; assay type: functional, cell-based; settings: K562, 72 h
# In short: (§3)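 Human HepG2, MCF-7, HCT-116 and K562 tumour cells plus normal L-02 hepatocytes and PBMCs were exposed to compounds for 72 h and growth was read by MTT. 5-Fu served as positive control. IC50 is the concentration inhibiting 50% of cell growth, given as mean ± standard deviation of three independent experiments.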
# K562 [5] = assay: Induction of cell cycle arrest in human K562 cells assessed as accumulation at S phase at 0.55 uM after 72 hrs by propidium iodide staining based flow cytometry (reference value: 35.68%); assay type: functional; in short: as §1
# HepG2 = assay: Antiproliferative activity against human HepG2 cells assessed as reduction in cell growth after 72 hrs by MTT assay; assay type: functional, cell-based; settings: HepG2, 72 h; in short: as §3
# K562 [6] = assay: Induction of mitochondrial membrane potential loss in human K562 cells assessed as cell population with intact mitochondrial membrane potential at 1.10 uM after 48 hrs by JC1 staining-based flow cytometry analysis (reference value: 92.94%); assay type: functional
# K562 [7] = assay: Induction of apoptosis in human K562 cells by annexin V-FITC/propidium iodide staining based flow cytometry; assay type: functional, cell-based
# K562 [8] = assay: Induction of apoptosis in human K562 cells assessed as viable cells at 2.20 uM after 48 hrs by annexin V-FITC/propidium iodide staining based flow cytometry (reference value: 96.26%); assay type: functional; settings: K562, 48 h, read-out: Activity
# K562 [9] = assay: Induction of cell cycle arrest in human K562 cells assessed as accumulation at S phase at 2.20 uM after 72 hrs by propidium iodide staining based flow cytometry (reference value: 35.68%); assay type: functional; in short: as §1
# K562 [10] = assay: Induction of cell cycle arrest in human K562 cells assessed as accumulation at G1 phase at 1.10 uM after 72 hrs by propidium iodide staining based flow cytometry (reference value: 56.13%); assay type: functional; in short: as §1
# K562 [11] = assay: Induction of mitochondrial membrane potential loss in human K562 cells assessed as cell population with intact mitochondrial membrane potential at 2.20 uM after 48 hrs by JC1 staining-based flow cytometry analysis (reference value: 92.94%); assay type: functional
# K562 [12] = assay: Induction of apoptosis in human K562 cells assessed as necrotic cells at 2.20 uM after 48 hrs by annexin V-FITC/propidium iodide staining based flow cytometry (reference value: 0.78%); assay type: functional
# K562 [13] = assay: Induction of apoptosis in human K562 cells assessed as early apoptotic cells at 1.10 uM after 48 hrs by annexin V-FITC/propidium iodide staining based flow cytometry (reference value: 2.23%); assay type: functional
# K562 [14] = assay: Induction of mitochondrial membrane potential loss in human K562 cells assessed as cell population with mitochondrial membrane potential collapse at 0.55 uM after 48 hrs by JC1 staining-based flow cytometry analysis (reference value: 7.04%); assay type: functional
# K562 [15] = assay: Induction of apoptosis in human K562 cells assessed as late apoptotic cells at 2.20 uM after 48 hrs by annexin V-FITC/propidium iodide staining based flow cytometry (reference value: 0.73%); assay type: functional
# K562 [16] = assay: Induction of apoptosis in human K562 cells assessed as increase in Bad protein expression after 24 hrs by chemiluminescence based protein array analysis; assay type: functional, cell-based; in short: as §2
# L02 = assay: Antiproliferative activity against human L02 cells assessed as reduction in cell growth after 72 hrs by MTT assay; assay type: functional, cell-based; settings: L02, 72 h; in short: as §3
# K562 [17] = assay: Induction of cell cycle arrest in human K562 cells assessed as accumulation at G2/M phase at 1.10 uM after 72 hrs by propidium iodide staining based flow cytometry (reference value: 8.19%); assay type: functional; in short: as §1
# K562 [18] = assay: Induction of cell cycle arrest in human K562 cells assessed as accumulation at S phase at 1.10 uM after 72 hrs by propidium iodide staining based flow cytometry (reference value: 35.68%); assay type: functional; in short: as §1
# HCT-116 = assay: Antiproliferative activity against human HCT116 cells assessed as reduction in cell growth after 72 hrs by MTT assay; assay type: functional, cell-based; settings: HCT-116, 72 h; in short: as §3
# K562 [19] = assay: Induction of apoptosis in human K562 cells assessed as early apoptotic cells at 0.55 uM after 48 hrs by annexin V-FITC/propidium iodide staining based flow cytometry (reference value: 2.23%); assay type: functional
# K562 [20] = assay: Induction of apoptosis in human K562 cells assessed as necrotic cells at 0.55 uM after 48 hrs by annexin V-FITC/propidium iodide staining based flow cytometry (reference value: 0.78%); assay type: functional
# [21] = Drug metabolism assessed as nitric oxide release after 210 mins; assay type: physicochemical; settings: 3.5 h
# In short: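 NO released from the NO-donating derivatives was measured over time up to 210 min by Griess assay.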
# K562 [22] = assay: Induction of mitochondrial membrane potential loss in human K562 cells after 48 hrs by JC1 staining-based flow cytometry analysis; assay type: functional, cell-based
# K562 [23] = assay: Induction of apoptosis in human K562 cells assessed as late apoptotic cells at 1.10 uM after 48 hrs by annexin V-FITC/propidium iodide staining based flow cytometry (reference value: 0.73%); assay type: functional
# K562 [24] = assay: Induction of mitochondrial membrane potential loss in human K562 cells assessed as cell population with mitochondrial membrane potential collapse at 2.20 uM after 48 hrs by JC1 staining-based flow cytometry analysis (reference value: 7.04%); assay type: functional
# MCF7 = assay: Antiproliferative activity against human MCF7 cells assessed as reduction in cell growth after 72 hrs by MTT assay; assay type: functional, cell-based; settings: MCF7, 72 h; in short: as §3
# K562 [25] = assay: Induction of apoptosis in human K562 cells assessed as necrotic cells at 1.10 uM after 48 hrs by annexin V-FITC/propidium iodide staining based flow cytometry (reference value: 0.78%); assay type: functional
# K562 [26] = assay: Induction of apoptosis in human K562 cells assessed as reduction in survivin level after 24 hrs by chemiluminescence based protein array analysis; assay type: functional, cell-based; in short: as §2
# K562 [27] = assay: Induction of apoptosis in human K562 cells assessed as late apoptotic cells at 0.55 uM after 48 hrs by annexin V-FITC/propidium iodide staining based flow cytometry (reference value: 0.73%); assay type: functional
# PBMC = assay: Cytotoxicity against human PBMC assessed as reduction in cell growth after 72 hrs by MTT assay; assay type: cell-based; in short: as §3
# K562 [28] = assay: Induction of apoptosis in human K562 cells assessed as reduction in catalase protein expression after 24 hrs by chemiluminescence based protein array analysis; assay type: functional, cell-based; in short: as §2
# K562 [29] = assay: Induction of apoptosis in human K562 cells assessed as reduction in claspin level after 24 hrs by chemiluminescence based protein array analysis; assay type: functional, cell-based; in short: as §2
compound,measurement,setting,value
CN1Cc2c(ccc3c2OCO3)[C@H]2[C@@H](OC(=O)CCCC(=O)OCC#CCOc3no[n+]([O-])c3S(=O)(=O)c3ccccc3)Cc3cc4c(cc3[C@H]21)OCO4,Activity,K562 [1],28.66%
same,Activity,K562 [2],Dose-dependent effect
same,Activity,K562 [3],Active
same,IC50,K562 [4],1.12 µM
same,Activity,K562 [5],41.89%
same,IC50,HepG2,3.91 µM
same,Activity,K562 [6],71.34%
same,Activity,K562 [7],Dose-dependent effect
same,viability at 2.2 µM,K562 [8],45%
same,Activity,K562 [9],59.72%
same,Activity,K562 [10],41.27%
same,Activity,K562 [11],48.85%
same,Activity,K562 [12],1.16%
same,Activity,K562 [13],16.46%
same,Activity,K562 [14],19.29%
same,Activity,K562 [15],28.97%
same,Activity,K562 [16],Active
same,IC50,L02,6.04 µM
same,Activity,K562 [17],6.69%
same,Activity,K562 [18],52.04%
same,IC50,HCT-116,4.36 µM
same,Activity,K562 [19],6.49%
same,Activity,K562 [20],1.69%
same,Drug metabolism,[21],30 µM
same,Activity,K562 [22],Dose-dependent effect
same,Activity,K562 [23],2.39%
same,Activity,K562 [24],51.15%
same,IC50,MCF7,6.9 µM
same,Activity,K562 [25],0.66%
same,Activity,K562 [26],Active
same,Activity,K562 [27],3.47%
same,IC50,PBMC,> 40 µM
same,Activity,K562 [28],Active
same,Activity,K562 [29],Active
